Measurements from ChEMBL document CHEMBL1125344, “(Pyridylcyanomethyl)piperazines as orally active PAF antagonists” (J Med Chem, 1992).

Assays:
[1] = molecular target: Platelet-activating factor receptor (Mus musculus) (UniProt Q62035); assay: Oral dose required to inhibit PAF-induced mortality (PAF-Antagonistic activity)in mice by 50%.; type: functional; conditions: Mus sp.
Procedure, shortened: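 Male Swiss mice, 22-26 g, in groups of 10. Compound or saline given po (20 mL/kg) 60 min before C18-PAF 100 µg/kg plus propranolol 1 mg/kg by tail vein. ID50 from percent inhibition of mortality versus controls.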

[2] = molecular target: Platelet-activating factor receptor (Rattus norvegicus) (UniProt P46002); assay: Dose required to inhibit PAF-induced hypotension (PAF-Antagonistic activity) in normotensive rats by 50%.; type: functional
Procedure, shortened: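 Male Sprague-Dawley rats, 180-220 g, anesthetized with sodium pentobarbital ip. Carotid blood pressure recorded. Compound given iv in saline (1 mL/kg) via femoral vein 3 min before PAF 0.5 µg/kg iv; vehicle controls. ID50 by linear regression of one curve of at least four doses, each the mean % inhibition from two or more experiments.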

[3] = molecular target: Platelet-activating factor receptor (Rattus norvegicus) (UniProt P46002); assay: In vivo dose administered intravenously to inhibit PAF-induced hypotension (PAF-Antagonistic activity) in normotensive rats by 59%.; type: functional, organism-based

Sequence of Platelet-activating factor receptor (Mus musculus) (Q62035 whole entry): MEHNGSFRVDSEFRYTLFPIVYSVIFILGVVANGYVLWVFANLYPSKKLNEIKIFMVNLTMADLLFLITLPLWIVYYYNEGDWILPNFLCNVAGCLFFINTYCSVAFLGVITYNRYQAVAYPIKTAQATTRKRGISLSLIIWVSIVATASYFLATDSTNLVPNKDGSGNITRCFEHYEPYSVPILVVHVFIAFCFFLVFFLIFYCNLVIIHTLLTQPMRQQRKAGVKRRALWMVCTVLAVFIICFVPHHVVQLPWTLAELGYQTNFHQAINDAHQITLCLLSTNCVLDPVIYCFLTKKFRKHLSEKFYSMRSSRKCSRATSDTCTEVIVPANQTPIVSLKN
Sequence of Platelet-activating factor receptor (Rattus norvegicus) (P46002 whole entry): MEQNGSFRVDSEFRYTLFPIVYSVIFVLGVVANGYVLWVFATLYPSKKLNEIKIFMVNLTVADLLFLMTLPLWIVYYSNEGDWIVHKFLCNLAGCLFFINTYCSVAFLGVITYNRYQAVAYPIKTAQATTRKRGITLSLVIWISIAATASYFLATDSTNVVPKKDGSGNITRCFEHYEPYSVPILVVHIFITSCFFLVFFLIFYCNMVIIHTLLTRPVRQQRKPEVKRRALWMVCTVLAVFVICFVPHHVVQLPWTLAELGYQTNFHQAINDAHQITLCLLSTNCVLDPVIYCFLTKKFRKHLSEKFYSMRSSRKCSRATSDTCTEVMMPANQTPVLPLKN

Structure (SMILES) | ID50 [1] [mg/kg] | ID50 [2] [mg/kg] | ID50 [3] [mg/kg]
CC(C#N)(c1cccnc1)N1CCN(C(=O)C(c2ccccc2)c2ccccc2)CC1 (stereo not drawn) | > 30 | > 5 | 
N#CC(c1cccc([N+](=O)[O-])c1)N1CCN(C(=O)CC(c2ccccc2)c2ccccc2)CC1 (stereo not drawn) | > 30 | > 5 | 
COc1cc(C(=O)N2CCN(C(=S)c3cccnc3)CC2)cc(OC)c1OC | 100 | > 5 | 
CC(NCC(=O)N1CCN(C(C#N)c2cccnc2)CC1)c1ccccc1 (stereo not drawn) | 18 | 0.39 | 
N#CC(c1cccnc1)N1CCN(C(=O)CCNC(c2ccccc2)c2ccccc2)CC1 (stereo not drawn) | 5.4 | 0.025 | 
N#CC(c1cccnc1)N1CCN(C(=O)Cc2c[nH]c3ccccc23)CC1 (stereo not drawn) | > 50 | 3.3 | 
N#CC(c1ccncc1)N1CCN(C(=O)CC(c2ccccc2)c2ccccc2)CC1 (stereo not drawn) | 7.3 | 0.041 | 
N#CC(c1cccnc1)N1CCN(CC(=O)NCCC(c2ccccc2)c2ccccc2)CC1 (stereo not drawn) | > 30 | 3 | 
N#CC(c1cccnc1)N1CCN(C(=O)C(c2ccccc2)c2ccccc2)CC1 (stereo not drawn) | 12 | 0.11 | 
O=C(c1cccnc1)N1CCN(C(=O)C(c2ccccc2)c2ccccc2)CC1 |  | > 5 | 
N#CC(c1cccnc1)N1CCN(C(=O)CC(O)(c2ccccc2)c2ccccc2)CC1 (stereo not drawn) | 4.7 | 0.061 | 
N#CC(c1ccncc1)N1CCN(CCNC(c2ccccc2)c2ccccc2)CC1 (stereo not drawn) | 29 |  | 5
N#CC(CN1CCN(C(=O)C(c2ccccc2)c2ccccc2)CC1)c1cccnc1 (stereo not drawn) |  | > 5 | 
CN(CC(=O)N1CCN(C(C#N)c2cccnc2)CC1)c1ccccc1 (stereo not drawn) |  | 2.2 | 
COc1cc(CC(=O)N2CCN(C(C#N)c3cccnc3)CC2)cc(OC)c1OC (stereo not drawn) | > 50 | 2.5 | 
O=C(C(c1ccccc1)c1ccccc1)N1CC[N+]([O-])(Cc2cccnc2)CC1 |  | > 5 | 
O=C(CC(c1ccccc1)c1ccccc1)N1CCN(Cc2cccnc2)CC1 | 35 | 0.48 | 
N#CC(c1cccnc1)N1CCN(C(=O)/C=C/c2ccccc2)CC1 (stereo not drawn) | 100 | 0.24 | 
N#CC(c1cccnc1)N1CCN(C(=O)OCC(c2ccccc2)c2ccccc2)CC1 (stereo not drawn) | > 30 | 0.078 | 
N#CC(=C1CCN(C(=O)CC(c2ccccc2)c2ccccc2)CC1)c1cccnc1 | 30 | 0.42 | 
N#CC(c1cccnc1)N1CCN(C(=O)CN(Cc2ccccc2)Cc2ccccc2)CC1 (stereo not drawn) | > 10 | 1.7 | 

Structure (SMILES) | ID50 [1] [mg/kg] | ID50 [2] [mg/kg] | ID50 [3] [mg/kg]
N#CC(c1cccnc1)N1CCN(C(=O)NC(c2ccccc2)c2ccccc2)CC1 (stereo not drawn) | 30 | 0.29 | 
N#CC(c1cccnc1)N1CCN(C(=O)Cc2ccccc2)CC1 (stereo not drawn) | 50 | 1.5 | 
N#CC(c1cccnc1)N1CCN(C(=O)CNC(c2ccccc2)c2ccccc2)CC1 (stereo not drawn) | 5.9 | 0.023 | 
N#CC(c1cccc(C(F)(F)F)c1)N1CCN(C(=O)CC(c2ccccc2)c2ccccc2)CC1 (stereo not drawn) | > 30 | > 5 | 
N#CC(c1cccnc1)N1CCN(CCNC(=O)C(c2ccccc2)c2ccccc2)CC1 (stereo not drawn) | 50 | 0.29 | 
N#CC(c1cccnc1)N1CCN(C(=O)CNC(Cc2ccccc2)c2ccccc2)CC1 (stereo not drawn) | > 10 | 0.38 | 
N#CC(c1cccnc1)N1CCN(C(=O)c2ccccc2)CC1 (stereo not drawn) |  | > 5 | 
N#CC(c1cccnc1)N1CCN(C(=O)CNCc2ccccc2)CC1 (stereo not drawn) | 50 | 0.8 | 
N#CC1(Nc2cccnc2)CCN(C(=O)CC(c2ccccc2)c2ccccc2)CC1 | 12 | 0.04 | 
N#CC(c1cccnc1)N1CCN(C(=O)CNCC(c2ccccc2)c2ccccc2)CC1 (stereo not drawn) | > 10 | 0.36 | 
N#CC(c1cccnc1)N1CCN(C(=O)Cc2cccc3ccccc23)CC1 (stereo not drawn) | > 50 | 1.3 | 
CCCCCCCCCCCCCCCC(=O)N1CCN(C(C#N)c2cccnc2)CC1 (stereo not drawn) |  | > 5 | 
N#Cc1cccc(C(C#N)N2CCN(C(=O)CC(c3ccccc3)c3ccccc3)CC2)c1 (stereo not drawn) | > 30 | > 5 | 
CN(CCCc1ccccc1)CC(=O)N1CCN(C(C#N)c2cccnc2)CC1 (stereo not drawn) |  | > 5 | 
N#CC(c1cncs1)N1CCN(C(=O)CC(c2ccccc2)c2ccccc2)CC1 (stereo not drawn) | 25 | 0.75 | 
N#CC1(Nc2cccnc2)CCN(C(=O)CNC(c2ccccc2)c2ccccc2)CC1 | 15 | 0.096 | 
COc1cc(CCC(=O)N2CCN(C(=O)c3cc(OC)c(OC)c(OC)c3)CC2)cc(OC)c1OC |  | > 5 | 
O=C(CC(c1ccccc1)c1ccccc1)N1CCC(Nc2cccnc2)CC1 |  | 2.4 | 
N#CC(c1cccnc1)C1CCN(C(=O)CNC(c2ccccc2)c2ccccc2)CC1 (stereo not drawn) | 2.6 | 0.03 | 
Cc1nnc2n1-c1sc(CCC(=O)N3CCOCC3)cc1C(c1ccccc1Cl)=NC2 | 0.97 | 0.17 | 
